# ChEMBL document CHEMBL1137725, “11C-labelled PIB analogues as potential tracer agents for in vivo imaging of amyloid beta in Alzheimer's disease” (Eur J Med Chem, 2009)
# Active and inactive are the calls of the source. The calls are words filed in the database; no cut-off is given here.
# Legend:
# Liver [1] = assay: Biodistribution in NMRI mouse liver at 37 MBq/mL, iv after 2 mins postinjection by gamma counting; format: ADME, organism-based; conditions: in vivo
# How it was run: (§1)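 Normal mice given the 11C tracer i.v.; killed by decapitation at 2 or 60 min p.i. (n = 4 per time point). Blood collected in tared tube and weighed; organs dissected and weighed, then gamma-counted. Counts background-corrected and expressed as %ID per organ or %ID/g tissue.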
# [2] = Biodistribution in NMRI mouse urine at 37 MBq/mL, iv after 2 mins postinjection by gamma counting; format: ADME, organism-based; conditions: in vivo; how it was run: as §1
# [3] = Partition coefficient, log P in Octanol and 0.025 M phosphate buffer at pH7.4 by gamma counter; format: physicochemical; conditions: octanol/0.025 M phosphate buffer, pH 7.4
# How it was run: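 HPLC-purified 11C tracer added to 1-octanol and 2 ml 0.025 M phosphate buffer pH 7.4. Vortexed 3 min at room temperature, centrifuged 2700 g for 10 min. Aliquots of each phase weighed and gamma-counted; P = (cpm/ml octanol)/(cpm/ml buffer). Triplicate.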
# Blood [4] = assay: Biodistribution in NMRI mouse blood at 37 MBq/mL, iv after 60 mins postinjection by gamma counting; format: ADME, organism-based; conditions: in vivo, 1 h; how it was run: as §1
# Blood [5] = assay: Biodistribution in NMRI mouse blood at 37 MBq/mL, iv after 2 mins postinjection assessed per gram of tissue by gamma counting; format: ADME, organism-based; conditions: in vivo; how it was run: as §1
# Liver [6] = assay: Biodistribution in NMRI mouse liver at 37 MBq/mL, iv after 60 mins postinjection assessed per gram of tissue by gamma counting; format: ADME, organism-based; conditions: in vivo, 1 h; how it was run: as §1
# Cerebellum [7] = assay: Biodistribution in NMRI mouse cerebellum at 37 MBq/mL, iv after 2 mins postinjection assessed per gram of tissue by gamma counting; format: ADME, organism-based; conditions: in vivo; how it was run: as §1
# Liver [8] = assay: Biodistribution in NMRI mouse liver at 37 MBq/mL, iv after 2 mins postinjection assessed per gram of tissue by gamma counting; format: ADME, organism-based; conditions: in vivo; how it was run: as §1
# [9] = Biodistribution in NMRI mouse cerebrum at 37 MBq/mL, iv after 60 mins postinjection by gamma counting; format: ADME, organism-based; conditions: in vivo, 1 h; how it was run: as §1
# [10] = Biodistribution in NMRI mouse cerebrum at 37 MBq/mL, iv after 2 mins postinjection assessed per gram of tissue by gamma counting; format: ADME, organism-based; conditions: in vivo; how it was run: as §1
# [11] = Biodistribution in NMRI mouse urine at 37 MBq/mL, iv after 60 mins postinjection by gamma counting; format: ADME, organism-based; conditions: in vivo, 1 h; how it was run: as §1
# Blood [12] = assay: Biodistribution in NMRI mouse blood at 37 MBq/mL, iv after 2 mins postinjection by gamma counting; format: ADME, organism-based; conditions: in vivo; how it was run: as §1
# Intestine [13] = assay: Biodistribution in NMRI mouse intestine at 37 MBq/mL, iv after 2 mins postinjection by gamma counting; format: ADME, organism-based; conditions: in vivo; how it was run: as §1
# Liver [14] = assay: Biodistribution in NMRI mouse liver at 37 MBq/mL, iv after 60 mins postinjection by gamma counting; format: ADME, organism-based; conditions: in vivo, 1 h; how it was run: as §1
# Kidney [15] = assay: Biodistribution in NMRI mouse kidney at 37 MBq/mL, iv after 2 mins postinjection by gamma counting; format: ADME, organism-based; conditions: in vivo; how it was run: as §1
# Cerebellum [16] = assay: Biodistribution in NMRI mouse cerebellum at 37 MBq/mL, iv after 60 mins postinjection assessed per gram of tissue by gamma counting; format: ADME, organism-based; conditions: in vivo, 1 h; how it was run: as §1
# Intestine [17] = assay: Biodistribution in NMRI mouse intestine at 37 MBq/mL, iv after 60 mins postinjection by gamma counting; format: ADME, organism-based; conditions: in vivo, 1 h; how it was run: as §1
# [18] = Biodistribution in NMRI mouse cerebrum at 37 MBq/mL, iv after 60 mins postinjection assessed per gram of tissue by gamma counting; format: ADME, organism-based; conditions: in vivo, 1 h; how it was run: as §1
# Blood [19] = assay: Biodistribution in NMRI mouse blood at 37 MBq/mL, iv after 60 mins postinjection assessed per gram of tissue by gamma counting; format: ADME, organism-based; conditions: in vivo, 1 h; how it was run: as §1
# [20] = Biodistribution in NMRI mouse cerebrum at 37 MBq/mL, iv after 2 mins postinjection by gamma counting; format: ADME, organism-based; conditions: in vivo; how it was run: as §1
# Blood [21] = assay: Blood clearance in NMRI mouse assessed ratio of %ID in blood after 2 mins to %ID in blood after 60 mins at 37 MBq/mL, iv; format: ADME, tissue-based
# How it was run: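 Normal mice given i.v. 11C tracer; blood collected at 2 and 60 min p.i. (n = 4 per time point), weighed and gamma-counted. Clearance expressed as the ratio of %ID/g blood at 2 min to %ID/g blood at 60 min.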
# [22] = Biodistribution in NMRI mouse hepatobiliary system at 37 MBq/mL, iv after 60 mins postinjection by gamma counting; format: ADME, organism-based; conditions: in vivo, 1 h; how it was run: as §1
# Kidney [23] = assay: Biodistribution in NMRI mouse kidney at 37 MBq/mL, iv after 60 mins postinjection assessed per gram of tissue by gamma counting; format: ADME, organism-based; conditions: in vivo, 1 h; how it was run: as §1
# Cerebellum [24] = assay: Biodistribution in NMRI mouse cerebellum at 37 MBq/mL, iv after 60 mins postinjection by gamma counting; format: ADME, organism-based; conditions: in vivo, 1 h; how it was run: as §1
# Cerebellum [25] = assay: Biodistribution in NMRI mouse cerebellum at 37 MBq/mL, iv after 2 mins postinjection by gamma counting; format: ADME, organism-based; conditions: in vivo; how it was run: as §1
# Kidney [26] = assay: Biodistribution in NMRI mouse kidney at 37 MBq/mL, iv after 60 mins postinjection by gamma counting; format: ADME, organism-based; conditions: in vivo, 1 h; how it was run: as §1
# Kidney [27] = assay: Biodistribution in NMRI mouse kidney at 37 MBq/mL, iv after 2 mins postinjection assessed per gram of tissue by gamma counting; format: ADME, organism-based; conditions: in vivo; how it was run: as §1
# [28] = molecular target: T1, Amyloid-beta precursor protein (Homo sapiens, UniProt P05067); assay: Binding affinity to fibrillar beta-amyloid plaques in cortex of patient with Alzheimer's disease at 1 uM by fluorescence microscopy
# T1 sequence (P05067 whole entry): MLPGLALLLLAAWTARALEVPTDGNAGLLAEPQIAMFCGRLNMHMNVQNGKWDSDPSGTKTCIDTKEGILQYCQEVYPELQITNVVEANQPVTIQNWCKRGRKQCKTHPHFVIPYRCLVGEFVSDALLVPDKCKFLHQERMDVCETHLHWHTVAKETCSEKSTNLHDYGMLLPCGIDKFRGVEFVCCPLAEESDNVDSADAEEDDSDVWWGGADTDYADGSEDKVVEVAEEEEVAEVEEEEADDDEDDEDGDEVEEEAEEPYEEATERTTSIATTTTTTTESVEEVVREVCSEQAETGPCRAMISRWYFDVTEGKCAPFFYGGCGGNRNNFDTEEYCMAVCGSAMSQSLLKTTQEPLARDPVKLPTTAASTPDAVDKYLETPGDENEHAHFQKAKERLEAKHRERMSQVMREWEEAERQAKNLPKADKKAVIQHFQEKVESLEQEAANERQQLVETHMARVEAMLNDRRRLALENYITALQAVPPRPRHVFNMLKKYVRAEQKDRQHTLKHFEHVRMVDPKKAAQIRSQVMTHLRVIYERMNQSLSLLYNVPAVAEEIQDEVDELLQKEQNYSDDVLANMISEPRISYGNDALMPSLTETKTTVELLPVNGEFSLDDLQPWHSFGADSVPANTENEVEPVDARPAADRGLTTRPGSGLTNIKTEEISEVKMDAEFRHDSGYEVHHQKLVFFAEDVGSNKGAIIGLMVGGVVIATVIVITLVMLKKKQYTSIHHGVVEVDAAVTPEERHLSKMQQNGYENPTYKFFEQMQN
# How it was run: (§2)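 Paraffin 8 µm sagittal sections of transgenic APP (London mutation) mouse brain or post-mortem human AD brain; xylol and graded-ethanol deparaffinization, then 1 h incubation with cold compound; tap-water rinse, Mowiol-DABCO mounting. Fluorescence microscopy with UV filter set (excitation 355–425 nm, emission 470 nm longpass). Neighbouring sections immunostained with pan Aβ or AβN25 antibody to check co-localization.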
# [29] = molecular target: T1, Amyloid-beta precursor protein; assay: Binding affinity to beta-amyloid plaques in cortex of patient with Alzheimer's disease at 1 uM by fluorescence microscopy; how it was run: as §2
# [30] = molecular target: T1, Amyloid-beta precursor protein; assay: Binding affinity to vascular beta-amyloid plaques in vibratome section of transgenic mouse cortex overexpressing human APP at 1 uM by fluorescence microscopy
# How it was run: (§3)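 Vibratome sections of transgenic APP (London mutation) mouse brain cortex incubated with cold compound. Fluorescence microscopy with UV filter set (excitation 355–425 nm, emission 470 nm longpass). For co-localization, one section was incubated first with AβN25 antibody and then with compound.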
# [31] = molecular target: T1, Amyloid-beta precursor protein; assay: Displacement of [125I]IMPY from beta-amyloid plaques in brain homogenate of patient with Alzheimer's disease by gamma counting; format: tissue-based
# How it was run: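 Gray-matter homogenates of post-mortem AD cortex in PBS pH 7.4, about 100 mg wet tissue/ml. Incubated 2 h at 37 °C, then GF/B vacuum filtration, two PBS washes, gamma counting. Ki from non-linear regression using Ki = IC50/(1+L/Kd).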
# [32] = molecular target: T1, Amyloid-beta precursor protein; assay: Binding affinity to beta-amyloid plaques in subiculum of transgenic mouse overexpressing human APP at 1 uM by fluorescence microscopy; format: tissue-based; how it was run: as §2
# [33] = molecular target: T1, Amyloid-beta precursor protein; assay: Binding affinity to vascular beta-amyloid plaques in vibratome section of transgenic mouse overexpressing human APP at 0.1 uM by fluorescence microscopy; conditions: 1 uM, in the assay text read “at 1 uM” for “at 0.1 uM”; how it was run: as §3
# [34] = molecular target: T1, Amyloid-beta precursor protein; assay: Binding affinity to core beta-amyloid plaques in vibratome section of transgenic mouse overexpressing human APP at 1 uM by fluorescence microscopy; how it was run: as §3
SMILES,Drug uptake (Liver [1]),Drug uptake [2],Drug uptake (Blood [4]),Drug uptake (Blood [5]),Drug uptake (Liver [6]),Drug uptake (Cerebellum [7]),Drug uptake (Liver [8]),Drug uptake [9],Drug uptake [10],Drug uptake [11],Drug uptake (Blood [12]),Drug uptake (Intestine [13]),Drug uptake (Liver [14]),Drug uptake (Kidney [15]),Drug uptake (Cerebellum [16]),Drug uptake (Intestine [17]),Drug uptake [18],Drug uptake (Blood [19]),Drug uptake [20],Drug uptake (Kidney [23]),other results
[11CH3]Nc1ccc(-c2nc3c(O)cccc3s2)cc1,21.2 %ID,0.2 %ID,2.3 %ID,6.5 % ID/g,3.7 % ID/g,2.7 % ID/g,11.1 % ID/g,0.1 %ID,3.8 % ID/g,22.7 %ID,13.8 %ID,12 %ID,6.4 %ID,10.6 %ID,0.6 % ID/g,52.3 %ID,0.3 % ID/g,1 % ID/g,1.2 %ID,1.2 % ID/g,logD [3]: 3.18; Ratio (Blood [21]): 6; Drug uptake [22]: 59 %ID; Drug uptake (Cerebellum [24]): 0 %ID; Drug uptake (Cerebellum [25]): 0.2 %ID; Drug uptake (Kidney [26]): 0.6 %ID; Drug uptake (Kidney [27]): 19.4 % ID/g
CNc1ccc(-c2nc3cccc(O)c3s2)cc1,–,–,–,–,–,–,–,–,–,–,–,–,–,–,–,–,–,–,–,–,Activity [28]: Active; Activity [29]: Active; Activity [30]: Active; Ki [31]: 0.0112 µM; Activity [32]: Active; Activity [33]: Active
CNc1ccc(-c2nc3c(O)cccc3s2)cc1,–,–,–,–,–,–,–,–,–,–,–,–,–,–,–,–,–,–,–,–,Activity [28]: Active; Activity [29]: Active; Ki [31]: 0.0188 µM; Activity [32]: Active
CNc1ccc(-c2nc3cc(O)ccc3s2)cc1,–,–,–,–,–,–,–,–,–,–,–,–,–,–,–,–,–,–,–,–,Activity [34]: Active; Activity [28]: Active; Activity [29]: Active; Activity [30]: Active; Ki [31]: 0.0115 µM; Activity [32]: Active; Activity [33]: Active

# Second part, led by results:
Drug uptake (Liver [1]),Drug uptake [2],Drug uptake (Blood [4]),Drug uptake (Blood [5]),Drug uptake (Liver [6]),Drug uptake (Cerebellum [7]),Drug uptake (Liver [8]),Drug uptake [9],Drug uptake [10],Drug uptake [11],Drug uptake (Blood [12]),Drug uptake (Intestine [13]),Drug uptake (Liver [14]),Drug uptake (Kidney [15]),Drug uptake (Cerebellum [16]),Drug uptake (Intestine [17]),Drug uptake [18],Drug uptake (Blood [19]),Drug uptake [20],Drug uptake (Kidney [23]),SMILES,other results
25.8 %ID,0.35 %ID,0.5 %ID,2.5 % ID/g,2.2 % ID/g,4.4 % ID/g,12.1 % ID/g,0.03 %ID,4.3 % ID/g,14.6 %ID,6 %ID,12.9 %ID,4.2 %ID,8.1 %ID,0.08 % ID/g,73.7 %ID,0.09 % ID/g,0.21 % ID/g,1.3 %ID,1.2 % ID/g,[11CH3]Nc1ccc(-c2nc3cc(O)ccc3s2)cc1,logD [3]: 2.48; Drug uptake [22]: 78 %ID; Drug uptake (Cerebellum [24]): 0.01 %ID; Drug uptake (Cerebellum [25]): 0.57 %ID; Drug uptake (Kidney [26]): 0.7 %ID; Drug uptake (Kidney [27]): 14.2 % ID/g
15.6 %ID,0.2 %ID,2.7 %ID,3.1 % ID/g,5 % ID/g,1.6 % ID/g,7.9 % ID/g,0.2 %ID,3.6 % ID/g,24.4 %ID,7.9 %ID,12 %ID,9.8 %ID,10.3 %ID,0.3 % ID/g,42.5 %ID,0.6 % ID/g,1.1 % ID/g,1.1 %ID,9.1 % ID/g,CNc1ccc(-c2nc3ccc(O)cc3s2)cc1 [PITTSBURGH COMPOUND B UNLABELLED],Drug uptake (Cerebellum [24]): 0 %ID; Drug uptake (Cerebellum [25]): 0.2 %ID; Drug uptake (Kidney [26]): 4.8 %ID; Drug uptake (Kidney [27]): 19.9 % ID/g
27.8 %ID,0.58 %ID,1.2 %ID,4.6 % ID/g,4 % ID/g,2.8 % ID/g,14.5 % ID/g,0.05 %ID,2.6 % ID/g,24.8 %ID,9.8 %ID,9.4 %ID,7.1 %ID,9 %ID,0.1 % ID/g,54.7 %ID,0.16 % ID/g,0.57 % ID/g,0.83 %ID,4.8 % ID/g,[11CH3]Nc1ccc(-c2nc3cccc(O)c3s2)cc1,logD [3]: 2.45; Ratio (Blood [21]): 12; Drug uptake (Cerebellum [24]): 0.01 %ID; Drug uptake (Cerebellum [25]): 0.22 %ID; Drug uptake (Kidney [26]): 2.5 %ID; Drug uptake (Kidney [27]): 16.9 % ID/g
